Source: ChEMBL document CHEMBL2346629, “Discovery and characterization of novel allosteric FAK inhibitors” (Eur J Med Chem, 2013)

Legend:
[1] = biological target: SRSF protein kinase 2 (Homo sapiens) (UniProt P78362); assay: Inhibition of SRPK2 (unknown origin) using [gamma-33P]ATP assessed as residual activity at 3 uM
[2] = biological target: Serine/threonine-protein kinase PAK 2 (Homo sapiens) (UniProt Q13177); assay: Inhibition of PAK2 (unknown origin) using [gamma-33P]ATP assessed as residual activity at 3 uM
[3] = biological target: Macrophage-stimulating protein receptor (Homo sapiens) (UniProt Q04912); assay: Inhibition of RON (unknown origin) using [gamma-33P]ATP assessed as residual activity at 3 uM
[4] = biological target: Ephrin type-A receptor 1 (Homo sapiens) (UniProt P21709); assay: Inhibition of EPHA1 (unknown origin) using [gamma-33P]ATP assessed as residual activity at 3 uM
Outline: (§1)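 Reaction Biology HotSpot radiometric profiling panel of 288 kinases (261 wild-type, 27 mutant). Kinase activity was read out by incorporation of [γ-33P]ATP.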

[5] = biological target: Serine/threonine-protein kinase Nek7 (Homo sapiens) (UniProt Q8TDX7); assay: Inhibition of NEK7 (unknown origin) using [gamma-33P]ATP assessed as residual activity at 3 uM
Chain of Serine/threonine-protein kinase Nek7 (Homo sapiens) (Q8TDX7 whole entry, looked up): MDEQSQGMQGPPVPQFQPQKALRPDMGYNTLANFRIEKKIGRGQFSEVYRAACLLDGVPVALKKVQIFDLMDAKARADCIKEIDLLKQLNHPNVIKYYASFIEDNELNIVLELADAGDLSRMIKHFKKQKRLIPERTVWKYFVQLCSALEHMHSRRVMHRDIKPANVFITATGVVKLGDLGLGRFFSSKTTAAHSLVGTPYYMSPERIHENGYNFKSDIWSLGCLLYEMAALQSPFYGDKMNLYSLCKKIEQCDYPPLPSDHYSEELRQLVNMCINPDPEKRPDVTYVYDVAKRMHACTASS

[6] = biological target: Insulin-like growth factor 1 receptor (Homo sapiens) (UniProt P08069); assay: Inhibition of IGF-1R (unknown origin) using [gamma-33P]ATP assessed as residual activity at 3 uM
Outline: (§2)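 Radiometric kinase profiling service covering 288 kinases (261 wild-type, 27 mutant). Inhibition was read as incorporation from [γ-³³P]ATP.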

[7] = biological target: Activin receptor type-1B (Homo sapiens) (UniProt P36896); assay: Inhibition of ALK4 (unknown origin) using [gamma-33P]ATP assessed as residual activity at 3 uM
Outline: (§3)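 Radiometric profiling across 288 kinases (261 wild-type, 27 mutant), run as an outsourced service. Inhibition read out as [gamma-33P]ATP incorporation into substrate.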

[8] = biological target: MAP kinase-activated protein kinase 2 (Homo sapiens) (UniProt P49137); assay: Inhibition of MAPKAPK2 (unknown origin) using [gamma-33P]ATP assessed as residual activity at 3 uM; outline: as §2
[9] = biological target: MAP/microtubule affinity-regulating kinase 3 (Homo sapiens) (UniProt P27448); assay: Inhibition of MARK3 (unknown origin) using [gamma-33P]ATP assessed as residual activity at 3 uM
Chain of MAP/microtubule affinity-regulating kinase 3 (Homo sapiens) (P27448 whole entry, looked up): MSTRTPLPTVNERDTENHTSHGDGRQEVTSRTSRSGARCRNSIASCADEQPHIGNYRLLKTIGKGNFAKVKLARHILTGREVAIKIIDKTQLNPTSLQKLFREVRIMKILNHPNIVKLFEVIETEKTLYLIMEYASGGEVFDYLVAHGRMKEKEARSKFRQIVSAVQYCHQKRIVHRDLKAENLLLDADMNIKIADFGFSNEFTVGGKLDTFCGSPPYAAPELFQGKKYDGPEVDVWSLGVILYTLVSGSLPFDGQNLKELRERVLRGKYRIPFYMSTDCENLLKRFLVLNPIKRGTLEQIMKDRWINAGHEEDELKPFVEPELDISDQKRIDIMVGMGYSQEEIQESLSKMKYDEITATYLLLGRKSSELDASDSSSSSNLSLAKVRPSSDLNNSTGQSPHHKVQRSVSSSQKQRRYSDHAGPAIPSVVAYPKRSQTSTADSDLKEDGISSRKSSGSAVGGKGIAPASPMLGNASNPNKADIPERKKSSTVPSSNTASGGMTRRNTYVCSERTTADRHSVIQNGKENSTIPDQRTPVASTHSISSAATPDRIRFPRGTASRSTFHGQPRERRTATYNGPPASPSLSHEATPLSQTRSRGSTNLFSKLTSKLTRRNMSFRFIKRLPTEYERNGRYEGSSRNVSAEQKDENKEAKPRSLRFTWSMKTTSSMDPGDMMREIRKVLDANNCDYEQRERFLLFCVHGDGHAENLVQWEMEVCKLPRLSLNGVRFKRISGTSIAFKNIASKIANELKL
Outline: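 Contract radiometric panel screen of 288 kinases (261 wild-type, 27 mutant). Inhibition was read by [gamma-33P]ATP radioactivity incorporation.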

[10] = biological target: Insulin receptor-related protein (Homo sapiens) (UniProt P14616); assay: Inhibition of IRR (unknown origin) using [gamma-33P]ATP assessed as residual activity at 3 uM; outline: as §2
[11] = biological target: Serine/threonine-protein kinase NLK (Homo sapiens) (UniProt Q9UBE8); assay: Inhibition of NLK (unknown origin) using [gamma-33P]ATP assessed as residual activity at 3 uM
[12] = biological target: MAP kinase-activated protein kinase 5 (Homo sapiens) (UniProt Q8IW41); assay: Inhibition of MAPKAPK5 (unknown origin) using [gamma-33P]ATP assessed as residual activity at 3 uM; outline: as §2
[13] = biological target: Mitogen-activated protein kinase 9 (Homo sapiens) (UniProt P45984); assay: Inhibition of JNK2a2 (unknown origin) using [gamma-33P]ATP assessed as residual activity at 3 uM; outline: as §2
[14] = biological target: Tyrosine-protein kinase JAK1 (Homo sapiens) (UniProt P23458); assay: Inhibition of JAK1 (unknown origin) using [gamma-33P]ATP assessed as residual activity at 3 uM; outline: as §2
Chain of Tyrosine-protein kinase JAK1 (Homo sapiens) (P23458 whole entry): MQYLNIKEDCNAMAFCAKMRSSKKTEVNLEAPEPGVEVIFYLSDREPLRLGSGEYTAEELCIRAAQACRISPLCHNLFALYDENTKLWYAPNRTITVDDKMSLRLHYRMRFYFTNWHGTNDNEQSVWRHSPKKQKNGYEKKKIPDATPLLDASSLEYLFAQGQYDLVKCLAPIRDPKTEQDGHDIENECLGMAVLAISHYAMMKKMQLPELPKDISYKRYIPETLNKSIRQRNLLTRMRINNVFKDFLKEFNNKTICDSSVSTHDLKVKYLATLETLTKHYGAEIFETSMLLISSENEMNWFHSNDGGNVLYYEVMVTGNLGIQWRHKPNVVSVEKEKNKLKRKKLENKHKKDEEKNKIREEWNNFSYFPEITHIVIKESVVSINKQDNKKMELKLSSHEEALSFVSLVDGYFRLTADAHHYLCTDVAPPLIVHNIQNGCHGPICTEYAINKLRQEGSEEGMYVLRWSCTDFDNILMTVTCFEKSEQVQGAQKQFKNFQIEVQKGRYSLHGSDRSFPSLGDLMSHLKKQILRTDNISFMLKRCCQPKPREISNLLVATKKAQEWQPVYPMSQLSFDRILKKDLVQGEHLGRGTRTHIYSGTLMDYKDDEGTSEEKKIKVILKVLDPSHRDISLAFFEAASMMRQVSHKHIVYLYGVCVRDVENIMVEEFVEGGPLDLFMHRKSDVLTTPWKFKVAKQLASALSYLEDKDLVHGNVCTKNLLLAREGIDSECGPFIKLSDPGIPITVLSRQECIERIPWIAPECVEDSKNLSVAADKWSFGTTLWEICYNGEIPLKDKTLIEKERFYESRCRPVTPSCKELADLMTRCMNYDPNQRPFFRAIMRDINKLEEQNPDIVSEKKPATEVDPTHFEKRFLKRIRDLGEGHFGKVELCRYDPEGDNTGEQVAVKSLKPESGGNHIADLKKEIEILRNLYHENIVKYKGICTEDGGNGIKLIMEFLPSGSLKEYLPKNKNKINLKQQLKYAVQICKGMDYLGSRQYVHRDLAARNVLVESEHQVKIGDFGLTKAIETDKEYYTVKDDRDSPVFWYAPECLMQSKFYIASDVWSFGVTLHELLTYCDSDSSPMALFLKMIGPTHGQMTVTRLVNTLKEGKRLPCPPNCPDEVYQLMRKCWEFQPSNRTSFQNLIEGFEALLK

[15] = test system: Tyrosine-protein kinase ABL1 (Homo sapiens), P00519 [M351T]; assay: Inhibition of ABL1 M351T mutant (unknown origin) using [gamma-33P]ATP assessed as residual activity at 3 uM; outline: as §3
[16] = biological target: Ephrin type-A receptor 7 (Homo sapiens) (UniProt Q15375); assay: Inhibition of EPHA7 (unknown origin) using [gamma-33P]ATP assessed as residual activity at 3 uM; outline: as §1
[17] = biological target: Macrophage colony-stimulating factor 1 receptor (Homo sapiens) (UniProt P07333); assay: Inhibition of FMS (unknown origin) using [gamma-33P]ATP assessed as residual activity at 3 uM; outline: as §2
[18] = biological target: Serine/threonine-protein kinase PAK 4 (Homo sapiens) (UniProt O96013); assay: Inhibition of PAK4 (unknown origin) using [gamma-33P]ATP assessed as residual activity at 3 uM
Chain of Serine/threonine-protein kinase PAK 4 (Homo sapiens) (O96013 whole entry, looked up): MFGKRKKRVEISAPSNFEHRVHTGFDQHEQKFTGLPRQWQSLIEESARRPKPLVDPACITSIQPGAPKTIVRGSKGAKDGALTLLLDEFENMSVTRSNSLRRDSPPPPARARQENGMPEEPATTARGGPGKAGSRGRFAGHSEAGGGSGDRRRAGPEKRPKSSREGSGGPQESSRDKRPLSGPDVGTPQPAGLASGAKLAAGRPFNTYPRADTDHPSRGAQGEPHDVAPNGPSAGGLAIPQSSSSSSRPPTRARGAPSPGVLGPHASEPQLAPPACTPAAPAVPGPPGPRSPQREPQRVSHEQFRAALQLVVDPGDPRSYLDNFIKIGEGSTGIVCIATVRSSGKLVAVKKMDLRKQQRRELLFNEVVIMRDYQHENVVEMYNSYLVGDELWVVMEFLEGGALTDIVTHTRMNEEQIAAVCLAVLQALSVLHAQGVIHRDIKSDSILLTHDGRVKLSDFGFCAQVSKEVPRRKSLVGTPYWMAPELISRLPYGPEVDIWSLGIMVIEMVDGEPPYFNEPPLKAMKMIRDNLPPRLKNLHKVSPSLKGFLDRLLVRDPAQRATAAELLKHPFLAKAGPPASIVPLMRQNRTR

[19] = biological target: Interleukin-1 receptor-associated kinase 1 (Homo sapiens) (UniProt P51617); assay: Inhibition of IRAK1 (unknown origin) using [gamma-33P]ATP assessed as residual activity at 3 uM; outline: as §2
[20] = biological target: Ephrin type-B receptor 4 (Homo sapiens) (UniProt P54760); assay: Inhibition of EPHB4 (unknown origin) using [gamma-33P]ATP assessed as residual activity at 3 uM; outline: as §1
[21] = biological target: Mitogen-activated protein kinase kinase kinase kinase 2 (Homo sapiens) (UniProt Q12851); assay: Inhibition of GCK (unknown origin) using [gamma-33P]ATP assessed as residual activity at 3 uM
[22] = biological target: Tyrosine-protein kinase receptor TYRO3 (Homo sapiens) (UniProt Q06418); assay: Inhibition of TYRO3 (unknown origin) using [gamma-33P]ATP assessed as residual activity at 3 uM
[23] = biological target: Tyrosine-protein kinase Lck (Homo sapiens) (UniProt P06239); assay: Inhibition of LCK (unknown origin) using [gamma-33P]ATP assessed as residual activity at 3 uM; outline: as §2
[24] = biological target: Tyrosine-protein kinase JAK3 (Homo sapiens) (UniProt P52333); assay: Inhibition of JAK3 (unknown origin) using [gamma-33P]ATP assessed as residual activity at 3 uM; outline: as §2
[25] = biological target: Testis-specific serine/threonine-protein kinase 1 (Homo sapiens) (UniProt Q9BXA7); assay: Inhibition of STK22D (unknown origin) using [gamma-33P]ATP assessed as residual activity at 3 uM
[26] = biological target: cAMP-dependent protein kinase catalytic subunit PRKX (Homo sapiens) (UniProt P51817); assay: Inhibition of PRKX (unknown origin) using [gamma-33P]ATP assessed as residual activity at 3 uM
[27] = biological target: Serine/threonine-protein kinase Nek1 (Homo sapiens) (UniProt Q96PY6); assay: Inhibition of NEK1 (unknown origin) using [gamma-33P]ATP assessed as residual activity at 3 uM
Chain of Serine/threonine-protein kinase Nek1 (Homo sapiens) (Q96PY6 whole entry): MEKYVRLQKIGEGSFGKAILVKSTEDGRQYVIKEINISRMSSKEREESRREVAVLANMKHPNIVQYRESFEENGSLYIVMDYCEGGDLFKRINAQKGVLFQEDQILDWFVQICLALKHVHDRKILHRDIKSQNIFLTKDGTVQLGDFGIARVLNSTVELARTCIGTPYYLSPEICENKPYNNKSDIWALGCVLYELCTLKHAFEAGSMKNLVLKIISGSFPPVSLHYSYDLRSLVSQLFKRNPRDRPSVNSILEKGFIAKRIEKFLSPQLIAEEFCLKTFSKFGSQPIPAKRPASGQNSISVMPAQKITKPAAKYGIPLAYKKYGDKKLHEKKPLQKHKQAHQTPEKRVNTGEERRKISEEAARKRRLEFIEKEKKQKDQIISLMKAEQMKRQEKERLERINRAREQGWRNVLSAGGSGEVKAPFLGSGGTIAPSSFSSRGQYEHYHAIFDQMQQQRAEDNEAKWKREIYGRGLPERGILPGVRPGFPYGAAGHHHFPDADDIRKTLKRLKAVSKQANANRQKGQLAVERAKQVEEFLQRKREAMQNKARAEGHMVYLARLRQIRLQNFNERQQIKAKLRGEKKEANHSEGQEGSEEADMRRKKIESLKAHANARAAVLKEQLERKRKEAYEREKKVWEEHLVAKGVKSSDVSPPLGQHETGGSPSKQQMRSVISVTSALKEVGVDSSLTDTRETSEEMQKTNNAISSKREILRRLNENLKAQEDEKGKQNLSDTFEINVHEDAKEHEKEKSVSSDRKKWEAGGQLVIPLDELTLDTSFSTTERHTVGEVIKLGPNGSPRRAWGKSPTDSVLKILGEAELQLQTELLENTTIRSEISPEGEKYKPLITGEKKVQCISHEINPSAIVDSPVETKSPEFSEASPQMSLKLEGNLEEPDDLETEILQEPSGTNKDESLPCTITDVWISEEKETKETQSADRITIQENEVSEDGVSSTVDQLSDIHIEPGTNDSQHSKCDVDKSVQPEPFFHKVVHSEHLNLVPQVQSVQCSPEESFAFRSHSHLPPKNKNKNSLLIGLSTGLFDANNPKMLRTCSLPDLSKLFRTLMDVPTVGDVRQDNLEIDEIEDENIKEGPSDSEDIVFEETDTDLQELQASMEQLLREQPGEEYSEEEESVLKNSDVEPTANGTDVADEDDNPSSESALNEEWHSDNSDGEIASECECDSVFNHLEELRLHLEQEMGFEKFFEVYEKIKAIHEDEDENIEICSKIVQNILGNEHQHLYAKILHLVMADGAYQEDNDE

[28] = test system: Fibroblast growth factor receptor 2 (Homo sapiens), P21802 [N549H]; assay: Inhibition of FGFR2 N549H mutant (unknown origin) using [gamma-33P]ATP assessed as residual activity at 3 uM; outline: as §1
[29] = biological target: Tyrosine-protein kinase BTK (Homo sapiens) (UniProt Q06187); assay: Inhibition of BTK (unknown origin) using [gamma-33P]ATP assessed as residual activity at 3 uM; outline: as §3
[30] = biological target: Protein kinase C beta type (Homo sapiens) (UniProt P05771); assay: Inhibition of PKCb1 (unknown origin) using [gamma-33P]ATP assessed as residual activity at 3 uM
[31] = biological target: Glycogen synthase kinase-3 alpha (Homo sapiens) (UniProt P49840); assay: Inhibition of GSK3a (unknown origin) using [gamma-33P]ATP assessed as residual activity at 3 uM; outline: as §2

Chain of SRSF protein kinase 2 (Homo sapiens) (P78362 whole entry, looked up): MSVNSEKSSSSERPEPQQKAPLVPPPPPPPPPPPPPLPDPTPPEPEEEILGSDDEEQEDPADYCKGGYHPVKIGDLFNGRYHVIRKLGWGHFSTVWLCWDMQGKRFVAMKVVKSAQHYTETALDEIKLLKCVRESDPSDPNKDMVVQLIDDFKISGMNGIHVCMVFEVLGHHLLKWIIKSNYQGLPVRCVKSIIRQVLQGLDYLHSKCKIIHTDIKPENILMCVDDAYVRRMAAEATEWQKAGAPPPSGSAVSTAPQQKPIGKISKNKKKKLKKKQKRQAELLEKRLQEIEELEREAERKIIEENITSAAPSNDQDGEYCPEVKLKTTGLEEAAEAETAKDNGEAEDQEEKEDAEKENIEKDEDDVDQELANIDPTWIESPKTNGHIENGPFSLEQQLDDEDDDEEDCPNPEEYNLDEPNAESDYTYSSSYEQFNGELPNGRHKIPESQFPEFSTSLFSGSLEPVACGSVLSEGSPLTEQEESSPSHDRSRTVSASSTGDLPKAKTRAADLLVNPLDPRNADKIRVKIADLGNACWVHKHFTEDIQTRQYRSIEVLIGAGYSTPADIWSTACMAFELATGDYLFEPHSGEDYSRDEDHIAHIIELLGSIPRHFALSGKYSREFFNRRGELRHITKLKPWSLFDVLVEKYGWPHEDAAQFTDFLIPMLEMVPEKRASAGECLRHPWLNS

Activity [1]: 102% | Activity [2]: 94% | Activity [3]: 98% | Activity [4]: 95% | Activity [5]: 101% | Activity [6]: 87% | Activity [7]: 94% | Activity [8]: 97% | Activity [9]: 96% | Activity [10]: 100% | Activity [11]: 95% | Activity [12]: 87% | Activity [13]: 98% | Activity [14]: 81% | Activity [15]: 66% | Activity [16]: 93% | Activity [17]: 96% | Activity [18]: 97% | Activity [19]: 102% | Activity [20]: 78% | Activity [21]: 40% | Activity [22]: 94% | Activity [23]: 87% | Activity [24]: 94% | Activity [25]: 87% | Activity [26]: 93% | Activity [27]: 87% | Activity [28]: 102% | Activity [29]: 95% | Activity [30]: 101% | Activity [31]: 81%
SMILES: CCc1ccc(-c2ccc3c(c2)-c2[nH]ncc2S(=O)(=O)N3C)cc1
